From ChEMBL document CHEMBL1151739, “Probes for narcotic receptor mediated phenomena. 37. Synthesis and opioid binding affinity of the final pair of oxide-bridged phenylmorphans, the ortho- and para-b-isomers and their N-phenethyl analogues, and the synthesis of the N-phenethyl analogues of the ortho- and para-d-isomers” (J Med Chem, 2008)

Legend:
Mu-type opioid receptor [1] = target: T1, Mu-type opioid receptor (Homo sapiens, UniProt P35372); assay: Binding affinity to mu opioid receptor
Mu-type opioid receptor [2] = target: T1, Mu-type opioid receptor; assay: Displacement of [125I]IOXY from human recombinant mu opioid receptor expressed in CHO cells; type: cell-based
How it was run: (§1)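 Radioligand displacement run in CHO cells stably transfected to express the μ-, δ- or κ-opioid receptor, each receptor in its own line. The method follows the authors' earlier procedure. Each value comes from n=3 determinations.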

[3] = target: Delta-type opioid receptor (Homo sapiens, UniProt P41143); assay: Displacement of [125I]IOXY from human recombinant delta opioid receptor expressed in CHO cells; type: cell-based; how it was run: as §1
Chain of Delta-type opioid receptor (P41143 whole entry): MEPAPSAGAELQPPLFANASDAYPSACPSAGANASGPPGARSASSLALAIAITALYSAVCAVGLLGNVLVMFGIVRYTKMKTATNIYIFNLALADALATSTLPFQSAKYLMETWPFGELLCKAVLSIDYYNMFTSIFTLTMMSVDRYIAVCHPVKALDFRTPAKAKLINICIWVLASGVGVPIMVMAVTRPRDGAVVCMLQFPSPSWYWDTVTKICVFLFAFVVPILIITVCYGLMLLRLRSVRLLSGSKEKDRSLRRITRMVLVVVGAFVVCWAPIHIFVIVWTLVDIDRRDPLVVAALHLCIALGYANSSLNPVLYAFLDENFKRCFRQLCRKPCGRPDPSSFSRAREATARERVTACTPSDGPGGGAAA

[4] = target: Kappa-type opioid receptor (Homo sapiens, UniProt P41145); assay: Displacement of [125I]IOXY from human recombinant kappa opioid receptor expressed in CHO cells; type: cell-based; how it was run: as §1
Chain of Kappa-type opioid receptor (P41145 whole entry): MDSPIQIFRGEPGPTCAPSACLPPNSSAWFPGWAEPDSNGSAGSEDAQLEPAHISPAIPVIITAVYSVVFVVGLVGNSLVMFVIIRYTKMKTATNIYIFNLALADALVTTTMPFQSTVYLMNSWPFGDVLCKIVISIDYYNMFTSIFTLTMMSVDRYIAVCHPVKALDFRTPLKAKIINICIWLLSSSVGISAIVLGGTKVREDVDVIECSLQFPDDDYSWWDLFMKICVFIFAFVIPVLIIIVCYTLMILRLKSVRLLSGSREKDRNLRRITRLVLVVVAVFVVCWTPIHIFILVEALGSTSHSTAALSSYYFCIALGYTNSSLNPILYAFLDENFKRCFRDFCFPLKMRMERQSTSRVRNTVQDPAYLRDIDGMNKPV

T1 sequence (P35372 whole entry): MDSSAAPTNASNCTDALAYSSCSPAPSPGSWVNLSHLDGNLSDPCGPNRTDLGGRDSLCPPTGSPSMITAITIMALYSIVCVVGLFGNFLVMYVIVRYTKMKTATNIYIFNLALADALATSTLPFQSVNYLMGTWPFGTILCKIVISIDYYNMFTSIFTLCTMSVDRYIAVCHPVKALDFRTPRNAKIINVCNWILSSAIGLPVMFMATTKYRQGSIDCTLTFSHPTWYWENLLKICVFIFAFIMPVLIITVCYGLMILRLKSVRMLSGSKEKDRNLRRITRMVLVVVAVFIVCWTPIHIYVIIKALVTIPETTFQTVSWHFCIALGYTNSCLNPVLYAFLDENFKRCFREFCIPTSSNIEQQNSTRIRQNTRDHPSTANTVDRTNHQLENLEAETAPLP

SMILES	Ki (Mu-type opioid receptor [1])	Ki (Mu-type opioid receptor [2])	Ki [3]	Ki [4]
Oc1cccc2c1O[C@@H]1[C@@H]3CCC[C@]21CCN3CCc1ccccc1	7 nM	–	–	–
Oc1ccc2c(c1)[C@]13CCC[C@H](C1)N(CCc1ccccc1)C[C@@H]3O2 (relative stereo)	–	1220 nM	2530 nM	560 nM
